The results in this text go back to ChEMBL document CHEMBL4190191, “Cyclic Diarylheptanoids from Corylus avellana Green Leafy Covers: Determination of Their Absolute Configurations and Evaluation of Their Antioxidant and Antimicrobial Activities” (J Nat Prod, 2017).

Series [1] has as its system Escherichia coli. In words: Antimicrobial activity against Escherichia coli DSM 8579 assessed as growth inhibition at 7 ug per disc after 24 to 48 hrs (reference value: 0 millimeter). Format: functional. The conditions noted are these: read-out: DIZ.
The subject of series [2] is Bacillus cereus. In words: Antimicrobial activity against Bacillus cereus DSM 4384 assessed as growth inhibition at 7 ug per disc after 24 to 48 hrs (reference value: 0 millimeter). In kind it is functional. The conditions noted are these: read-out: DIZ.
For series [3], the system named is Bacillus cereus. In words: Antimicrobial activity against Bacillus cereus DSM 4313 assessed as growth inhibition at 7 ug per disc after 24 to 48 hrs (reference value: 0 millimeter). Format: functional. The conditions noted are these: read-out: DIZ.
Series [4] relates to Pseudomonas aeruginosa. Kind of series: Antimicrobial activity against Pseudomonas aeruginosa DSM 50071 assessed as growth inhibition at 7 ug per disc after 24 to 48 hrs (reference value: 0 millimeter). Format: functional. As to conditions: read-out: DIZ.
Series [5] concerns Staphylococcus aureus. In words: Antimicrobial activity against Staphylococcus aureus DSM 25923 assessed as growth inhibition at 7 ug per disc after 24 to 48 hrs (reference value: 0 millimeter). The conditions noted are these: read-out: DIZ. In kind it is functional.
For series [6], the system named is Plasma. Kind of series: Antioxidant activity in human plasma assessed as inhibition of H2O2-induced lipid peroxidation at 10 uM after 30 mins by TBARS assay relative to control. In kind it is functional, cell-free. An outline of the steps:
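Fresh plasma from medication-free donors was incubated for 30 min at 37 °C with compound (0.1–100 μM) plus 2 mM H2O2. Lipid peroxidation was quantified as TBARS. Data are from 5–9 independent experiments, as mean ± SD.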

For series [7], the system named is Plasma. Kind of series: Antioxidant activity in human plasma assessed as inhibition of H2O2/Fe2+-induced lipid peroxidation at 10 uM after 30 mins by TBARS assay relative to control. Format: functional, cell-free. An outline of the steps:
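Human donor plasma was incubated for 30 min at 37 °C with compound at 10 μM plus 4.7 mM H2O2, 3.8 mM […] and 2.5 mM EDTA. Peroxidation was read as TBARS concentration.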

Series [8] concerns A549. Kind of series: Cytotoxicity against human A549 cells at 10 to 100 uM by MTT assay. Format: cell-based. As to conditions: a549, 100 µM. The essentials:
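A549 human lung adenocarcinoma cells were kept in DMEM with 10% FBS, 1% penicillin/streptomycin and 2 mM L-glutamine, at 37 °C under 5% CO2. Viability was measured by MTT assay after exposure to 10–100 μM.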
Background: Tetrazolium dyes change colour on reduction, which living cells bring about.

Series [9] can be described thus: Cytotoxicity against human DeFew cells at 10 to 100 uM by MTT assay. Format: cell-based. An outline of the steps: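 DeFew human B-lymphoma cells were maintained in RPMI 1640 with 10% FBS, 1% penicillin/streptomycin and 2 mM L-glutamine, in humidified 5% CO2 at 37 °C. Cells were exposed to 10–100 μM, and viability was read by MTT.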
The subject of series [10] is Escherichia coli. In words: Antimicrobial activity against Escherichia coli DSM 8579 assessed as growth inhibition at 10 ug per disc after 24 to 48 hrs (reference value: 0 millimeter). In kind it is functional. As to conditions: read-out: DIZ.
Series [11] concerns Bacillus cereus. In words: Antimicrobial activity against Bacillus cereus DSM 4384 assessed as growth inhibition at 10 ug per disc after 24 to 48 hrs (reference value: 0 millimeter). Format: functional. The conditions noted are these: read-out: DIZ.
Series [12] has as its system Bacillus cereus. Kind of series: Antimicrobial activity against Bacillus cereus DSM 4313 assessed as growth inhibition at 10 ug per disc after 24 to 48 hrs (reference value: 0 millimeter). The conditions noted are these: read-out: DIZ. In kind it is functional.
The test system of series [13] is Pseudomonas aeruginosa. In words: Antimicrobial activity against Pseudomonas aeruginosa DSM 50071 assessed as growth inhibition at 10 ug per disc after 24 to 48 hrs (reference value: 0 millimeter). In kind it is functional. As to conditions: read-out: DIZ.
Series [14] relates to Staphylococcus aureus. In words: Antimicrobial activity against Staphylococcus aureus DSM 25923 assessed as growth inhibition at 10 ug per disc after 24 to 48 hrs (reference value: 0 millimeter). Format: functional. The conditions noted are these: read-out: DIZ.
The test system of series [15] is Escherichia coli. Kind of series: Antimicrobial activity against Escherichia coli DSM 8579 assessed as growth inhibition at 20 ug per disc after 24 to 48 hrs (reference value: 0 millimeter). Format: functional. As to conditions: read-out: DIZ.
Series [16] concerns Bacillus cereus. Kind of series: Antimicrobial activity against Bacillus cereus DSM 4384 assessed as growth inhibition at 20 ug per disc after 24 to 48 hrs (reference value: 0 millimeter). In kind it is functional. As to conditions: read-out: DIZ.
The test system of series [17] is Bacillus cereus. Kind of series: Antimicrobial activity against Bacillus cereus DSM 4313 assessed as growth inhibition at 20 ug per disc after 24 to 48 hrs (reference value: 0 millimeter). In kind it is functional. As to conditions: read-out: DIZ.
Series [18] deals with Pseudomonas aeruginosa. In words: Antimicrobial activity against Pseudomonas aeruginosa DSM 50071 assessed as growth inhibition at 20 ug per disc after 24 to 48 hrs (reference value: 0 millimeter). Format: functional. As to conditions: read-out: DIZ.
The subject of series [19] is Staphylococcus aureus. In words: Antimicrobial activity against Staphylococcus aureus DSM 25923 assessed as growth inhibition at 20 ug per disc after 24 to 48 hrs (reference value: 0 millimeter). In kind it is functional. As to conditions: read-out: DIZ.
Series [20] relates to Bacillus cereus. Kind of series: Antimicrobial activity against Bacillus cereus DSM 4384 assessed as growth inhibition at 40 ug per disc after 24 to 48 hrs (reference value: 0 millimeter). Format: functional. As to conditions: read-out: DIZ.
The test system of series [21] is Escherichia coli. Kind of series: Antimicrobial activity against Escherichia coli DSM 8579 assessed as growth inhibition at 40 ug per disc after 24 to 48 hrs (reference value: 0 millimeter). In kind it is functional. As to conditions: read-out: DIZ.
Series [22] concerns Bacillus cereus. In words: Antimicrobial activity against Bacillus cereus DSM 4313 assessed as growth inhibition at 40 ug per disc after 24 to 48 hrs (reference value: 0 millimeter). In kind it is functional. The conditions noted are these: read-out: DIZ.
The subject of series [23] is Pseudomonas aeruginosa. In words: Antimicrobial activity against Pseudomonas aeruginosa DSM 50071 assessed as growth inhibition at 40 ug per disc after 24 to 48 hrs (reference value: 0 millimeter). Format: functional. As to conditions: read-out: DIZ.
In series [24] the test system is Staphylococcus aureus. In words: Antimicrobial activity against Staphylococcus aureus DSM 25923 assessed as growth inhibition at 40 ug per disc after 24 to 48 hrs (reference value: 0 millimeter). The conditions noted are these: read-out: DIZ. Format: functional.
Series [25] concerns Bacillus cereus. Kind of series: Antimicrobial activity against Bacillus cereus DSM 4313 assessed per disc after 24 hrs by resazurin dye-based microtiter-plate assay. Format: functional. An outline of the steps: (§1)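 Resazurin microtiter-plate broth dilution. Samples in DMSO were twofold serially diluted in Mueller-Hinton broth with isosensitized broth and resazurin indicator. Bacteria were added to about 5 × 10^5 cfu/mL. Ciprofloxacin served as positive control and DMSO as negative control. Plates were run in triplicate at 37 °C for 24 h. MIC is the lowest concentration […].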
In general terms: The colour change of resazurin is a common sign of viable cells or microbes.

For series [26], the system named is Bacillus cereus. Kind of series: Antimicrobial activity against Bacillus cereus DSM 4384 assessed per disc after 24 hrs by resazurin dye-based microtiter-plate assay. In kind it is functional. An outline of the steps:
as §1

The subject of series [27] is Escherichia coli. In words: Antimicrobial activity against Escherichia coli DSM 8579 assessed per disc after 24 hrs by resazurin dye-based microtiter-plate assay. In kind it is functional. An outline of the steps:
as §1

Series [28] has as its system Pseudomonas aeruginosa. In words: Antimicrobial activity against Pseudomonas aeruginosa DSM 50071 assessed per disc after 24 hrs by resazurin dye-based microtiter-plate assay. In kind it is functional. An outline of the steps: as §1
Series [29] relates to Staphylococcus aureus. In words: Antimicrobial activity against Staphylococcus aureus DSM 25923 assessed per disc after 24 hrs by resazurin dye-based microtiter-plate assay. Format: functional. An outline of the steps:
as §1

On to `CN(C)[C@@H]1C(O)=C(C(N)=O)C(=O)[C@@]2(O)C(O)=C3C(=O)c4c(O)cccc4[C@@](C)(O)[C@H]3C[C@@H]12` [TETRACYCLINE], for which the zone of inhibition at 7 µg/disc in [1] is 12.7 mm; in series [2], 8.67 mm; in [3], 10.3 mm; in series [4] it was 9.67 mm; in series [5] it was 11.3 mm.
As usually defined, the inhibition is how much of the control response was suppressed. As to `O=C1Cc2ccc(O)c(c2)-c2cc(ccc2O)C[C@@H](O)[C@@H](O)[C@@H](O)[C@H]1O` (mixture of isomers), the inhibition came out at 33.3% in series [6] and 14.4% in [7]. Also, the Activity entry in [8] and in series [9] was “Non-Toxic” each time. Also, the zone of inhibition at 10 µg/disc in series [10] came out at 4.67 mm; in [11] it was 5.67 mm; in series [12] it was 5.67 mm; in series [13], 5 mm; in series [14] it was 6.33 mm. For the same molecule, the zone of inhibition at 20 µg/disc in series [15] was 10 mm; in [16] it was 9.67 mm; in series [17], 9.67 mm; in [18] it was 8.67 mm; in [19] it was 10 mm. Moreover, the zone of inhibition at 40 µg/disc is 11.3 mm in [20]; 10.3 mm in series [21]; 10.7 mm in series [22]; 10 mm in series [23]; 10.7 mm in [24]. Further, the MIC in series [25] was 5 µg; in series [26] it was 5 µg; in series [27], 10 µg; in series [28], 10 µg; in series [29] it was 30 µg.
Regarding `O=C1CCc2ccc(O[C@@H]3O[C@H](CO)[C@@H](O)[C@H](O)[C@H]3O)c(c2)-c2cc(ccc2O)C[C@@H](O)[C@H](O)[C@H]1O` (mixture of isomers), the inhibition was determined as 14.7% in series [6] and 23.3% in series [7]. Besides, the Activity entry in series [8] and in [9] was “Non-Toxic” throughout. Besides, the zone of inhibition at 10 µg/disc in series [10], in series [11], in [12], in [13] and in series [14] was 0 mm throughout. Moreover, the zone of inhibition at 20 µg/disc in series [15], in series [16], in series [17], in series [18] and in series [19] was 0 mm in each case. The zone of inhibition at 40 µg/disc in series [20] amounted to 0 mm; in [21], 0 mm; in series [22], 5 mm; in [23], 9 mm; in series [24], 11.3 mm. Besides, the MIC in series [25] came to 30 µg; in series [26], 50 µg; in series [27], 50 µg; in series [28] it was 30 µg; in [29] it was 30 µg.
